Data as given in ChEMBL document CHEMBL4364260, “Discovery of Ziresovir as a Potent, Selective, and Orally Bioavailable Respiratory Syncytial Virus Fusion Protein Inhibitor” (J Med Chem, 2019).

Experiments:
Human orthopneumovirus = experiment: Antiviral activity against Human respiratory syncytial virus A2 infected in human Hep2 cells assessed as reduction in virus induced cytopathic effect after 5 days by CCK-8 assay; assay type: functional, organism-based; conditions: A2, HEp-2, 120 h
How it was run: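 CPE protection assay in HEp-2 cells, 6000 per well, infected next day with RSV at MOI 0.02 to give about 90% cytopathic effect after 5 days. Serial compound dilutions were present during incubation. Cell viability was measured by CCK-8 at day 5 to give EC50.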

[1] = Half-life in Sprague-Dawley rat at 2 mg/kg, iv; assay type: ADME, organism-based; conditions: in vivo
How it was run: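 Rat single-dose PK: 2 mg/kg iv and 10 mg/kg po. Compound was given as a solution in 5% DMSO/40% PEG400/55% of 0.9% saline. Plasma CL, Vss, iv half-life, AUC and oral bioavailability were reported.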

[2] = Antiviral activity against Human respiratory syncytial virus A strain Long infected in human Hep2 cells assessed as plaque reduction […] by chloro-1-naphthol staining-based assay; assay type: functional
How it was run: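 HEp-2 monolayers in 12-well plates got 0.5 ml of 200 PFU/ml RSV Long with or without serial compound dilutions. After 2 h they were overlaid with DMEM/F12, 4% FBS, 0.55% agarose plus compound and incubated 3 days. Cells were fixed in 4% paraformaldehyde for 6 h and immunostained with anti-RSV mAb (1:300), then HRP anti-mouse. Plaques were developed with 4-chloro-1-naphthol/H2O2 and counted.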

[3] = Half-life in CD-1 mouse lung at 10 mg/kg/day, po administered via gavage and measured up to 24 hrs by LC/MS/MS analysis; assay type: ADME, organism-based

Question: With `Cc1ccc2nc(N3CCS(=O)(=O)c4ccccc4C3)nc(NCC3(N)COC3)c2c1` [ZIRESOVIR] as the compound, how does the EC50 (Human orthopneumovirus) read?
Answer: 2 nM

Question: And the EC90 (Human orthopneumovirus)?
Answer: 3 nM

Question: And the half-life [1]?
Answer: 1.2 h

Question: And the EC90 [2]?
Answer: 10 nM

Question: What about the half-life [3] of the same compound?
Answer: 3.31 h
